Consider six molecules from ChEMBL document CHEMBL3769370, “Synthesis and SAR of 4-methyl-5-pentylbenzene-1,3-diol (MPBD), produced by Dictyostelium discoideum” (2016).

The structures appear in SMILES notation. The source made the active and inactive calls. The rule behind the calls is not given here.

What all share (format): functional
In test [1] the test system is Bacillus subtilis. Briefly: Antibacterial activity against Bacillus subtilis at 100 mM after 16 to 24 hrs by disk diffusion assay. The note with it: for zone of inhibition at 100000 µM: read-out: DIZ. The essentials:
(§1)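 Bacteria grown in Lysogeny broth (LB), spread on LB or lactose peptone (LP) agar, and plates dried 10 min. 6 mm filter-paper disks placed, five per plate, at least 3 cm apart. Each disk loaded with a 100 mM solution of compound. Incubation 16–24 h at 37 °C. Zone of clearance around each disk inspected and photographed.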
Background: Agar diffusion results depend on both activity and mobility in agar.

For test [2], the system named is Escherichia coli. Briefly: Antibacterial activity against Escherichia coli at 100 mM after 16 to 24 hrs by disk diffusion assay. The note with it: for zone of inhibition at 100000 µM: read-out: DIZ. The essentials: as §1
Test [3] deals with Escherichia coli. Briefly: Antibacterial activity against Escherichia coli at 50 mM after 16 to 24 hrs by disk diffusion assay. The note with it: read-out: DIZ. The essentials:
(§2)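 Positive-control disks loaded with 50 mM ampicillin solution. Bacteria grown in LB and spread on LB or LP agar, with plates dried 10 min before disks were placed. Disks were 6 mm filter paper, five per plate spaced at least 3 cm apart. Plates held at 37 °C for 16–24 h, then the clearance zone was checked and photographed.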

In test [4] the test system is Bacillus subtilis. Briefly: Antibacterial activity against Bacillus subtilis at 50 mM after 16 to 24 hrs by disk diffusion assay. The following applies: read-out: DIZ. The essentials: as §2

`CCCCCc1cc(O)ccc1C`: the zone of inhibition at 100000 µM in test [1] and in test [2] was 1 mm in each case.

As for `CCCCCc1cc(O)cc(O)c1C`, the results for the zone of inhibition at 100000 µM in test [1] and in test [2] were 1 mm and 5 mm, respectively.

As for `CCCCCc1cc(O)cc(O)c1CC`, the zone of inhibition at 100000 µM in test [1] was 1 mm; in test [2], 4 mm.

For the molecule `CC1(C)S[C@@H]2[C@H](NC(=O)[C@H](N)c3ccccc3)C(=O)N2[C@H]1C(=O)O` [AMPICILLIN], the zone of inhibition at 50000 µM in test [3] and in test [4] was 7 mm throughout.

Consider `CCCCCc1cc(OC)cc(OC)c1C`, for which the result in test [1] and in test [2] was inactive.

Turning to `CCCCCc1cc(O)cc(O)c1CCC`, the zone of inhibition at 100000 µM in test [1] and in test [2] was 4 mm each time.
